Source: ChEMBL document CHEMBL4011605, “N-Piperonyl substitution on aminoquinoline-pyrimidine hybrids: Effect on the antiplasmodial potency” (Eur J Med Chem, 2017)
Activity calls are given as the source filed them. The rule behind the calls is not given here.

Columns and labels:
[1] = tested on: Plasmodium falciparum; assay: Antiplasmodial activity against chloroquine-sensitive Plasmodium falciparum D6 infected in red blood cells after 72 hrs by Malstat reagent based LDH assay; type: functional, cell-based; settings: D6, 72 h
[2] = tested on: Plasmodium falciparum; assay: Antiplasmodial activity against chloroquine-resistant Plasmodium falciparum W2 infected in red blood cells after 72 hrs by Malstat reagent based LDH assay; type: functional, cell-based; settings: W2, 72 h
[3] = tested on: Vero; assay: Cytotoxicity against African green monkey Vero cells up to 9 uM; type: cell-based; settings: chlorocebus sabaeus
[4] = Selectivity index, ratio of IC50 for African green monkey Vero cells to IC50 for chloroquine-sensitive Plasmodium falciparum D6; type: toxicity; settings: read-out: Ratio IC50
Outline: (§1)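 Selectivity index is the ratio of the VERO cytotoxicity IC50 to the antiplasmodial IC50 for the strain named. VERO cells were tested up to a highest concentration of 9 µM.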

[5] = Selectivity index, ratio of IC50 for African green monkey Vero cells to IC50 for chloroquine-resistant Plasmodium falciparum W2; type: toxicity; settings: read-out: Ratio IC50; outline: as §1
[6] = tested on: Plasmodium falciparum; assay: Potency index, ratio of chloroquine IC50 to compound IC50 for chloroquine-resistant Plasmodium falciparum W2; type: functional
[7] = tested on: Heme; assay: Binding affinity to monomeric heme (unknown origin) assessed as decrease in intensity of soret band at 0.5 to 70 uM at pH 5.4 and 7.4 by titration based UV-vis spectrophotometric analysis
Outline: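 Hemin stock (1.0 mM in DMSO, kept at 4 °C in the dark) is diluted daily to 10 µM monomeric heme in 0.02 M HEPES pH 7.4 or 0.02 M MES pH 5.4. Drug comes from a 1.0 mM DMSO stock and is titrated at 0.5–70 µM. After each addition the sample is mixed and the Soret band at 402 nm is read.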

[8] = tested on: Heme; assay: Binding affinity to monomeric heme (unknown origin) assessed as mole fraction of compound required to show 1:1 stoichiometry for heme-compound complex at pH 5.4 to 7.4 by Job's plot method
Outline: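 Binding stoichiometry with monomeric heme is found by Job's continuous variation. Total drug plus heme is held at 10 µM, at pH 7.4 (HEPES) and at pH 5.4 (MES), with heme from a DMSO hemin stock. Absorbance is plotted against drug mole fraction.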

[9] = tested on: mu-oxodimeric heme; assay: Binding affinity to mu-oxodimeric heme (unknown origin) in aqueous NaOH solution at 0.5 to 70 uM at pH 5.8 by titration-based UV-vis spectrophotometric analysis
Outline: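 µ-Oxodimeric heme: hemin chloride is dissolved to 1.0 mM in 0.1 M aqueous NaOH with 30 min sonication, then diluted to 10 µM in 20 mM phosphate pH 5.8. Aliquots of a 1.0 mM drug stock are added stepwise (0.5–70 µM), and absorbance at 362 nm is recorded.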

[10] = tested on: mu-oxodimeric heme; assay: Binding affinity to mu-oxodimeric heme (unknown origin) in aqueous NaOH solution assessed as 1:1 stoichiometry for heme-compound complex at 10 uM at pH 5.8 by Job's plot method
[11] = tested on: Vero; assay: Cytotoxicity against African green monkey Vero cells; type: cell-based; settings: chlorocebus sabaeus
Outline: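 VERO (mammalian) cells were exposed to compounds up to a highest tested concentration of 9 µM. Cytotoxicity was expressed as IC50.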

SMILES | IC50 [1] | IC50 [2] | Activity [3] | selectivity ratio [4] | selectivity ratio [5] | Ratio IC50 [6] | Activity [7] | Activity [8] | Activity [9] | Activity [10] | IC50 [11]
CCN1CCN(c2nc(C)cc(N(CCCNc3ccnc4cc(Cl)ccc34)Cc3ccc4c(c3)OCO4)n2)CC1 | 40 nM | 170 nM | Non-Toxic | > 194 | > 47.6 | 2 - 5 | – | – | – | – | –
Cc1cc(N(CCNc2ccnc3cc(Cl)ccc23)Cc2ccc3c(c2)OCO3)nc(N2CCOCC2)n1 | 50 nM | 220 nM | Non-Toxic | > 243 | > 66.8 | 2 - 5 | – | – | – | – | –
CCN1CCN(c2cc(C)nc(N(CCCNc3ccnc4cc(Cl)ccc34)Cc3ccc4c(c3)OCO4)n2)CC1 | 120 nM | 220 nM | Non-Toxic | > 71.1 | > 37.9 | 2 - 5 | – | – | – | – | –
CCN1CCN(c2nc(C)cc(N(CCNc3ccnc4cc(Cl)ccc34)Cc3ccc4c(c3)OCO4)n2)CC1 | 20 nM | 50 nM | Non-Toxic | > 243 | > 60.4 | 8 | Active | 0.5 molar ratio | Active | Active | –
Cc1cc(N2CCCC2)nc(N(CCCNc2ccnc3cc(Cl)ccc23)Cc2ccc3c(c2)OCO3)n1 | 120 nM | 590 nM | Non-Toxic | > 76.7 | > 15.1 | – | – | – | – | – | –
Clc1ccc2c(NCCCNCc3ccc4c(c3)OCO4)ccnc2c1 | 40 nM | 100 nM | Non-Toxic | > 243 | > 84.5 | 2 - 5 | – | – | – | – | –
Cc1cc(N(CCNc2ccnc3cc(Cl)ccc23)Cc2ccc3c(c2)OCO3)nc(N2CCCC2)n1 | 40 nM | 100 nM | Non-Toxic | > 243 | > 243 | – | – | – | – | – | –
Cc1cc(N2CCCCC2)nc(N(CCCNc2ccnc3cc(Cl)ccc23)Cc2ccc3c(c2)OCO3)n1 | 150 nM | 360 nM | Non-Toxic | > 57.2 | > 24.2 | – | – | – | – | – | –
Cc1cc(N2CCOCC2)nc(N(CCCNc2ccnc3cc(Cl)ccc23)Cc2ccc3c(c2)OCO3)n1 | 130 nM | 930 nM | – | 67 | 9.4 | – | – | – | – | – | 8680 nM
Cc1cc(N(CCCNc2ccnc3cc(Cl)ccc23)Cc2ccc3c(c2)OCO3)nc(N2CCOCC2)n1 | 150 nM | 910 nM | Non-Toxic | > 60 | > 9.5 | – | – | – | – | – | –
Cc1cc(N(CCCNc2ccnc3cc(Cl)ccc23)Cc2ccc3c(c2)OCO3)nc(N2CCCCC2)n1 | 150 nM | 990 nM | Non-Toxic | > 59.8 | > 8.8 | – | – | – | – | – | –
Cc1cc(N2CCCC2)nc(N(CCNc2ccnc3cc(Cl)ccc23)Cc2ccc3c(c2)OCO3)n1 | 150 nM | 930 nM | Non-Toxic | > 59.2 | > 9.8 | – | – | – | – | – | –
CCN1CCN(c2cc(C)nc(N(CCNc3ccnc4cc(Cl)ccc34)Cc3ccc4c(c3)OCO4)n2)CC1 | 30 nM | 140 nM | Non-Toxic | > 239 | > 60.4 | 2 - 5 | – | – | – | – | –
Cc1cc(Cl)nc(N(CCNc2ccnc3cc(Cl)ccc23)Cc2ccc3c(c2)OCO3)n1 | 480 nM | 1010 nM | Non-Toxic | > 20.5 | > 9.8 | – | – | – | – | – | –
Cc1cc(N(CCCNc2ccnc3cc(Cl)ccc23)Cc2ccc3c(c2)OCO3)nc(Cl)n1 | 460 nM | 1140 nM | Non-Toxic | > 20.9 | > 8.4 | – | – | – | – | – | –
Cc1cc(N(CCNc2ccnc3cc(Cl)ccc23)Cc2ccc3c(c2)OCO3)nc(N2CCCCC2)n1 | 50 nM | 290 nM | Non-Toxic | > 174 | > 30.5 | – | – | – | – | – | –
Cc1cc(Cl)nc(N(CCCNc2ccnc3cc(Cl)ccc23)Cc2ccc3c(c2)OCO3)n1 | 1110 nM | 5160 nM | Non-Toxic | > 8.6 | > 1.9 | – | – | – | – | – | –
Cc1cc(N2CCCCC2)nc(N(CCNc2ccnc3cc(Cl)ccc23)Cc2ccc3c(c2)OCO3)n1 | 170 nM | < 430 nM | Non-Toxic | > 53.6 | > 15.9 | – | – | – | – | – | –
Cc1cc(N(CCNc2ccnc3cc(Cl)ccc23)Cc2ccc3c(c2)OCO3)nc(Cl)n1 | 590 nM | 780 nM | Non-Toxic | > 16.8 | > 12.3 | – | – | – | – | – | –
CCN(CC)CCCC(C)Nc1ccnc2cc(Cl)ccc12 (stereo not drawn) [CHLOROQUINE] | – | – | Non-Toxic | – | – | – | – | – | – | – | –
Cc1cc(N2CCOCC2)nc(N(CCNc2ccnc3cc(Cl)ccc23)Cc2ccc3c(c2)OCO3)n1 | 130 nM | 810 nM | – | 51.4 | 8.5 | – | – | – | – | – | 6860 nM
Cc1cc(N(CCCNc2ccnc3cc(Cl)ccc23)Cc2ccc3c(c2)OCO3)nc(N2CCCC2)n1 | 50 nM | 90 nM | Non-Toxic | > 192 | > 96.9 | 2 - 5 | – | – | – | – | –
Clc1ccc2c(NCCNCc3ccc4c(c3)OCO4)ccnc2c1 | 30 nM | 50 nM | Non-Toxic | > 243 | > 54.3 | 8 | – | – | – | – | –
